Apaf-1 inh: inhibitors of human Apaf-1 apoptosome; O14727; reconstituted apoptosome caspase-3 activity, DEVD-Rh110 fluorescence; inhibition, % at 20 µM; 0.71% of 330,000 active; AID 489030; active means inhibition of at least 40% at 20 µM;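 further: plate controls were DMSO wells for no effect and DEVD-CHO caspase inhibitor wells for full effect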
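System: reconstituted apoptosome with Apaf-1, cytochrome c, caspase-9, procaspase-3, dATP; Signal: Rh110 fluorescence intensity; Schedule: 30 min compound preincubation, 50 min activation, room temperature; Reagent: cytochrome c trigger plus (Z-DEVD)2-Rh110 caspase-3 substrate.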
PfGluPho inh: PfG6PD (Plasmodium falciparum) enzyme inhibition. PfGluPho enzyme, NADPH resazurin-diaphorase fluorescence. 0.78% of 350,000 active. inhibition, % at 20 µM. AID 504690;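 active means inhibition reaching at least a set limit at 20 µM in the primary screen, cut at about 59% in these data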;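 further: 0% = DMSO wells with substrate and 100% = DMSO wells lacking glucose-6-phosphate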
UBC13 polyUb: human UBC13 polyubiquitination inhibition | P61088 | UBC13 polyubiquitin chain formation, TR-FRET | inhibition, % at 20 µM | 0.47% of 330,000 active | AID 485273; in the data active means inhibition above about 45%, passing the limit was not always enough
Target sequence (P61088 whole entry, looked up): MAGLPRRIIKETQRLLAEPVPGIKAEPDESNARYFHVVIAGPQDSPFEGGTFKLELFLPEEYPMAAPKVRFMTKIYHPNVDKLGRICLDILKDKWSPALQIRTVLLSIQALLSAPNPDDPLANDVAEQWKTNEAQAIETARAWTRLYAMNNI
EBNA-1 inh: blocks EBNA-1 binding to DNA. EBNA-1 DNA binding, fluorescence polarization. inhibition, % at 14.8 µM. 0.34% of 300,000 active; in the data active means inhibition above about 28%
ZTA DNA inh: ZTA (EBV) inhibition in EBNA-1 counter-screen; P03206; ZTA-DNA binding, fluorescence polarization; inhibition, % at 11 µM; 0.15% of 320,000 active; AID 2234; in the data active means inhibition above about 33%
Target sequence (P03206 whole entry, looked up): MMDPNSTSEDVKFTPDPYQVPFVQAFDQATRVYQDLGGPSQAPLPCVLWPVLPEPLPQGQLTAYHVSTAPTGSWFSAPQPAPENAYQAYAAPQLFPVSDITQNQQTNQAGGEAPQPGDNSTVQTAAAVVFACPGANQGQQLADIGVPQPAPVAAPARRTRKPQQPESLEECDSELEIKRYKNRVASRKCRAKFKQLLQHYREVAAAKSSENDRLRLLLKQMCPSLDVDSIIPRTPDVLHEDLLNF
M18AAP inhibitor: blocks P. falciparum M18 aspartyl aminopeptidase. recombinant PfM18AAP, H-Glu-NHMec fluorogenic cleavage. inhibition, % at 7.35 µM. 1.2% of 290,000 active;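 active means inhibition above the campaign mean inhibition over all tested compounds plus 3 SD, cut at about 28% in these data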;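 further: 0% = plate median of test compound wells and 100% = 2 mM ZnCl2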
Casp3 UBC13 ctr: inhibits human caspase-3 in UBC13 counter-screen | shares compounds with UBC13 polyUb | Recombinant caspase-3, Caspase-Glo 3/7 luminescence, 60 min | inhibition, % at 20 µM | 4% of 1,400 active | AID 488856;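 active means mean inhibition across replicates above about 26%, limit read from the data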;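 further: plate controls were DMSO with caspase-3 for no effect and DMSO wells lacking enzyme for full effect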
Target sequence (P42574 whole entry, looked up): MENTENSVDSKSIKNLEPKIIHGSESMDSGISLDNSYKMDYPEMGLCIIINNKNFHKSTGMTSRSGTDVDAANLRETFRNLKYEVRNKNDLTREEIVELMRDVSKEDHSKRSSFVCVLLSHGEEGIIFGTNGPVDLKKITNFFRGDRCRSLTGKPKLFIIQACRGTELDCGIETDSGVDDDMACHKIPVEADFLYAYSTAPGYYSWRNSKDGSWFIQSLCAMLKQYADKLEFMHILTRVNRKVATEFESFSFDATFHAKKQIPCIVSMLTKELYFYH
UBC13 confirm: confirmation of human UBC13 polyubiquitin inhibitors; shares compounds with UBC13 polyUb; UBC13 polyubiquitination, TR-FRET, biochemical; inhibition, % at 10 µM; 68% of 1,400 active; in the data active means inhibition above about 45%
The depositor's hits bear a star; ? = inconclusive; · = not tested or not shown. Rows were chosen to be rich in hits. Some 2.9% of all compounds tested hit in one or more screens of this group.

SMILES | Apaf-1 inh | PfGluPho inh | UBC13 polyUb | EBNA-1 inh | ZTA DNA inh | M18AAP inhibitor | Casp3 UBC13 ctr | UBC13 confirm
Cn1c(SCC(=O)NCc2ccc3c(c2)OCO3)ncc(C(=O)Nc2ccc(F)cc2)c1=O | 7.2 | -4.5 | 50.5* | 5.6 | -4.1 | · | 85.6* | 44.7
Cc1cc(N2CCN(C)CC2)nc2ccc(NC(=S)N3CCN(c4ccc(F)cc4)CC3)cc12 | -6.2 | -6.7 | 47.0* | -4.9 | -5.7 | 2.9 | -2.7 | 38.4
COC(=O)C1(NC(=O)NC2CCCCC2)CCCCC1 | -18.8 | -3.0 | 7.5 | 4.4 | 10.9 | -6.8 | · | ·
CCCCC(=O)Nc1cccc(C(=O)N/N=C/c2ccc(OC)cc2OC)c1 | 9.1 | -1.5 | -5.5 | 4.9 | 13.1 | 8.6 | · | ·
COc1ccc(C(=O)Nn2c(SCC(=O)NCC3CCCO3)nc3ccccc3c2=O)cc1 (stereo unspecified) | 1.5 | -26.3 | 58.4* | 8.7 | 6.6 | -0.1 | 70.7* | 48.0*
COc1cc2c(C(=O)N3CCN(C)CC3)c(C)n(-c3ccccc3)c2cc1Br | 8.0 | 6.8 | -1.8 | -0.7 | -9.5 | -6.7 | · | ·
COc1ccc(-c2c3c(nc4sc(C(=O)Nc5ccccc5)c(N)c24)CCC3)cc1 | 11.5 | 8.2 | 45.8* | -8.5 | 1.1 | -4.0 | 2.5 | 38.3
Cc1ccc(C(=O)N/C(=C\c2ccco2)C(=O)N2CCCCC2)cc1 | 6.1 | -3.4 | -8.2 | -3.8 | 0.2 | 24.9 | · | ·
CCOc1ccc(NC(=O)CCCOc2cc(=O)n(C)c3ccccc23)cc1 | 1.4 | 14.6 | 73.8* | 1.0 | -0.1 | -2.3 | 3.8 | 76.1*
CCOC(=O)c1ccc(N2C(=O)CC(NC3CCN(C(=O)c4cccc(Cl)c4)CC3)C2=O)cc1 (stereo unspecified) | 4.6 | -3.6 | -4.0 | -7.5 | 2.9 | 4.3 | · | ·
CNc1c(NS(=O)(=O)c2ccc(Br)cc2)c(=O)oc2ccccc12 | 2.9 | -3.0 | 1.6 | 6.9 | 9.6 | -0.2 | · | ·
O=C(CSc1nc2ccsc2c(=O)n1Cc1ccccc1)NCc1ccco1 | 3.0 | 1.8 | 50.3* | -8.5 | -7.6 | 5.3 | -0.4 | 67.6*
NC(=O)c1nsc(C(=O)N(c2ccc(F)cc2)C(C(=O)NCC2CCCO2)c2c[nH]c3ccccc23)c1N (stereo unspecified) | 18.3 | -3.5 | 63.0* | -1.3 | 6.9 | 3.6 | 2.3 | 63.7*
Cc1ccc(NC(=O)CSc2ncnc3ccccc23)cc1S(=O)(=O)N1CCCCC1 | 8.3 | 5.3 | 28.8 | 2.2 | 3.0 | -0.9 | · | ·
C[C@H]1CN([C@@H](C)CO)C(=O)c2cc(-c3cccc(C#N)c3)cnc2O[C@H]1CN(C)C(=O)c1ccccn1 | · | -7.3 | · | · | · | · | · | ·
Cc1ccccc1C(=O)N1CCC(C(=O)NC2CCCC2)CC1 | 2.7 | -6.2 | 7.4 | 0.9 | 12.5 | 2.6 | · | ·
COc1ccc(OCC(=O)NNC(=S)NC(=O)C2CCCCC2)cc1 | 8.8 | · | -0.2 | -2.0 | -11.3 | 8.7 | · | ·
Cc1ccc(C(=O)N(CCc2ccccc2)Cc2ccccc2)cc1S(=O)(=O)N1CCOCC1 | · | 5.7 | · | · | · | · | · | ·
C#CCOCCOCCOCCNc1nc(N2CCN(C(=O)CCCCCCCCCCNC(=O)[C@@H](CCC(=O)O)n3cc(CCCCCN)nn3)CC2)nc(N2CCN(C(=O)CCCCCCCCCCNC(=O)[C@H](CO)n3cc(CCCSC)nn3)CC2)n1 | 29.6 | -13.1 | 84.4* | 1.9 | -31.8 | · | -1.6 | 40.2
C=CCn1c(NC(=O)c2ccc(C)cc2)nc2ccccc21 | -0.1 | -10.0 | 46.5* | 1.1 | 8.4 | -2.9 | -7.9 | ?
Nc1c(C(=O)Nc2ccccc2)sc2nc3c(c(-c4ccco4)c12)CCC3 | 36.8 | 7.0 | -29.2 | -5.5 | -6.4 | 7.5 | · | ·
Cc1ccc(NC(=O)COC(=O)CC2CCCC2)cc1F | 0.9 | 19.0 | 7.3 | · | · | · | · | ·
Cc1ccccc1C(=O)NCC(=O)NNC(=S)NC(=O)c1ccccc1 | 2.6 | 2.5 | 80.4* | 12.1 | 17.4 | 25.8 | 1.0 | 81.9*
NC(=O)c1nsc(C(=O)N(c2cccc(F)c2)C(C(=O)NCC2CCCO2)c2c[nH]c3ccccc23)c1N (stereo unspecified) | 15.8 | 11.3 | 78.9* | -0.1 | 15.3 | 3.0 | 0.0 | 87.2*
COc1ccc(/C=N/NC(=O)c2nn(-c3ccc(C)c(C)c3)c(=O)c3ccccc23)cc1 | 13.8 | 0.7 | -27.6 | -8.8 | -8.3 | 8.7 | · | ·
SMILES | Apaf-1 inh | PfGluPho inh | UBC13 polyUb | EBNA-1 inh | ZTA DNA inh | M18AAP inhibitor | Casp3 UBC13 ctr | UBC13 confirm
COc1cc(C(=O)NNC(=O)COc2cccc(F)c2)ccc1OCC(=O)N1CCOCC1 | -2.2 | -7.6 | -6.9 | · | 0.5 | · | · | ·
O=C(CCn1c(=S)[nH]c2ccccc2c1=O)NCCc1ccccc1 | -11.4 | -3.6 | -1.0 | 3.8 | 8.2 | -1.3 | · | ·
CCCCCOc1ccc(Br)cc1/C(C)=N/NC1=NCCN1 | 5.5 | 6.4 | 57.5* | 6.6 | 12.8 | 0.5 | -2.8 | 63.9*
CCCC[C@@H](CN[C@H](C)CNC)NCC1CCC(C(C)(C)C)CC1 (stereo partly specified) | 31.1 | 3.9 | 61.4* | 13.4 | 4.3 | -8.2 | -2.5 | 14.2
Cc1ccc(NC(=O)CSc2nc3ccccc3c(=O)n2CCCC(=O)NCCCN2CCOCC2)cc1C | 24.8 | 10.9 | 47.9* | 3.5 | 10.6 | 5.5 | -1.2 | 54.9*
COC(=O)c1cccc(NC(=O)Cc2coc3cc(OC)ccc23)c1 | -13.6 | 4.2 | 47.5* | -3.9 | -4.5 | 2.5 | -2.9 | 52.7*
C=CCOc1ccc(C2=NOC(C(=O)Nc3ccc4c(c3)OCCO4)C2)cc1 (stereo unspecified) | 13.2 | 8.8 | -0.6 | -8.6 | 8.3 | -6.0 | · | ·
NC(=O)C1CCN(C(=O)c2cccc(S(=O)(=O)N3CCc4ccccc4C3)c2)CC1 | -2.3 | 15.5 | 2.4 | 2.4 | -14.3 | 2.7 | · | ·
Cc1cc(CSc2ccc(Cl)cc2)ccc1N | · | 49.2 | · | · | · | · | · | ·
COc1ccc(-c2noc(CCC(=O)NCCCN3CCC(Cc4ccccc4)CC3)n2)cc1 | 9.0 | 0.4 | 89.6* | 3.1 | 4.3 | -2.9 | -1.3 | 106.3*
CC(C)=CCc1c(-c2ccc(O)cc2O)oc2cc3c(c(O)c2c1=O)C=CC(C)(C)O3 | -1.2 | 27.2 | 49.9* | -25.7 | -14.9 | · | 0.4 | 2.2
Cc1cccc(NC(=O)c2ccc(NC(C)c3ccccc3)c([N+](=O)[O-])c2)n1 (stereo unspecified) | 2.9 | 16.4 | -6.7 | -6.8 | -1.9 | -1.4 | · | ·
CC(=O)c1ccc(-n2c(SCC(=O)c3c[nH]c4ccccc34)nc3ccccc3c2=O)cc1 | -16.6 | 8.6 | -2.5 | 23.9 | 5.5 | -7.0 | · | ·
Cc1ccccc1C(=O)NCC(=O)NNC(=S)NC(=O)c1ccccc1C | -1.5 | -22.4 | 87.4* | -1.3 | 13.8 | 9.9 | 4.4 | 78.3*
